Among the data in ChEMBL document CHEMBL4020714, “Design, synthesis, and evaluation of curcumin derivatives as Nrf2 activators and cytoprotectors against oxidative death” (Eur J Med Chem, 2017) are Activity and inhibition values, retold here.

Calls of active or inactive are those of the source. No cut-off for these calls is given here.

What all share (assay type): cell-based
For test [1], the target named is T1, Nuclear factor erythroid 2-related factor 2 (Homo sapiens) (UniProt Q16236).
T1 sequence (whole entry): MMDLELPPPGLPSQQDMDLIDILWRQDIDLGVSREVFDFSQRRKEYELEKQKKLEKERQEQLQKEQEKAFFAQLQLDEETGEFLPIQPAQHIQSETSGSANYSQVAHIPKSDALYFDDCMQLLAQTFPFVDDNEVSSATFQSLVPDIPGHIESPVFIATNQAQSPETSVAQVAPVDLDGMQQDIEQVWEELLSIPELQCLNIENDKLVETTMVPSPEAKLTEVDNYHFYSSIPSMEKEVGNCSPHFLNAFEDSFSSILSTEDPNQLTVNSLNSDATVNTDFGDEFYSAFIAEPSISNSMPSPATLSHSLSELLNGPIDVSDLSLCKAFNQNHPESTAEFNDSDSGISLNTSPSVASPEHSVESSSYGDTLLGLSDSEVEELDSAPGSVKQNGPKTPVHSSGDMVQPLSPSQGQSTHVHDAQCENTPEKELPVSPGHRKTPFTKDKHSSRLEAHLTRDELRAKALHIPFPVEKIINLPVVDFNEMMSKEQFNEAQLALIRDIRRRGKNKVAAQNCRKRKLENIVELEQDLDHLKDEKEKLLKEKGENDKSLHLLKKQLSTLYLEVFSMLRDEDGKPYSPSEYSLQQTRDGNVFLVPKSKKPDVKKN
The experiment in a line: Activation of Nrf2 in human HepG2 cells assessed as cytoprotection against t-BHP-induced oxidative cell death at 5 uM incubated for 24 hrs followed by compound removal with subsequent incubation with 900 uM of t-BHP for 6 hrs in presence of 3 uM HO-1 inhibitor ZnPP for 1 hr prior to compound treatment by MTT assay. The method in brief: (§1)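 HepG2 cells (5×10^3/well) seeded and grown 24 h in 1640 medium with 10% FBS at 37 °C and 5% CO2. Compound is added for 24 h, then removed, and cells are challenged with 900 μM t-BHP for 6 h at 37 °C. MTT (0.5 mg/mL) is added for 4 h, formazan dissolved in DMSO, and absorbance read at 570 nm. Where used, inhibitors are added 1 h before compound. Mean ± SD of three independent experiments.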
(Tetrazolium dyes change colour on reduction, which living cells bring about.)

In test [2] the target is T1, Nuclear factor erythroid 2-related factor 2 (Homo sapiens). Put plainly: Activation of Nrf2 in human HepG2 cells assessed as increase in GCLM expression level at 5 uM in presence of 25 uM JNK inhibitor SP600125 for 1 hr prior to compound treatment by Western blot analysis. An outline of the steps: (§2)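 HepG2 cells (2×10^6/well) treated at the indicated concentrations and times. Whole-cell lysates, or nuclear and cytoplasmic fractions, are prepared and quantified by BCA. Samples are run at 40 μg/lane on 12% SDS-PAGE, transferred to nitrocellulose, probed with specific antibodies and HRP secondary (1/5000), and detected by ECL. Where used, LY294002 (15 μM), SP600125 (25 μM) or DTT (400 μM) is added 1 h before compound.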

Test [3] addresses RAC-alpha serine/threonine-protein kinase (Homo sapiens) (UniProt P31749). Put plainly: Induction of Akt phosphorylation in human HepG2 cells at 5 uM by Western blot analysis. Conditions: TDE = time-dependent effect. The method in brief: as §2
(In general: In western blotting, separated proteins are transferred to a membrane and probed.)

Test [4] has as its target T1, Nuclear factor erythroid 2-related factor 2 (Homo sapiens). The experiment in a line: Activation of Nrf2 in human HepG2 cells assessed as cytoprotection against t-BHP-induced oxidative cell death incubated for 24 hrs followed by compound removal with subsequent incubation with 900 uM of t-BHP for 6 hrs by MTT assay. The method in brief:
as §1

Test [5] shares this target. Put plainly: Activation of Nrf2 in human HepG2 cells assessed as cytoprotection against t-BHP-induced oxidative cell death at 5 uM incubated for 24 hrs followed by compound removal with subsequent incubation with 900 uM of t-BHP for 6 hrs in presence of 100 uM iron chelator DFO for 1 hr prior to compound treatment by MTT assay. The method in brief:
as §1

The target is the same in test [6]. The experiment in a line: Activation of Nrf2 in human HepG2 cells assessed as increase in Nrf2 expression level after 3 hrs by Western blot analysis. The method in brief: as §2
Test [7] has the same target. The experiment in a line: Activation of Nrf2 in human HepG2 cells assessed as cytoprotection against t-BHP-induced oxidative cell death at 5 uM incubated for 24 hrs followed by compound removal with subsequent incubation with 900 uM of t-BHP for 6 hrs in presence of 100 nM copper chelator NEO for 1 hr prior to compound treatment by MTT assay. The method in brief: as §1

Test [8] has the same target. The experiment in a line: Activation of Nrf2 in human HepG2 cells assessed as increase in HO-1 expression level at 5 uM in presence of 25 uM JNK inhibitor SP600125 for 1 hr prior to compound treatment by Western blot analysis. An outline of the steps:
as §2

Test [9] has the same target. Put plainly: Activation of Nrf2 in human HepG2 cells assessed as cytoprotection against t-BHP-induced oxidative cell death at 5 uM incubated for 24 hrs followed by compound removal with subsequent incubation with 900 uM of t-BHP for 6 hrs in presence of 10 uM GCL inhibitor BSO for 1 hr prior to compound treatment by MTT assay. An outline of the steps: as §1
For test [10] the target is unchanged. The experiment in a line: Activation of Nrf2 in human HepG2 cells assessed as increase in GCLM expression level at 5 uM in presence of 15 uM PI3K/Akt inhibitor LY294002 for 1 hr prior to compound treatment by Western blot analysis. The method in brief:
as §2

The target is the same in test [11]. The experiment in a line: Activation of Nrf2 in human HepG2 cells assessed as increase in cytosolic Nrf2 expression level at 5 uM after 12 hrs by Western blot analysis. The method in brief:
as §2

Test [12] shares this target. The experiment in a line: Activation of Nrf2 in human HepG2 cells assessed as increase in cytosolic Nrf2 expression level after 3 hrs by Western blot analysis. The method in brief:
as §2

For test [13] the target is unchanged. Put plainly: Activation of Nrf2 in human HepG2 cells assessed as increase in GCLM expression level at 5 uM by Western blot analysis. Conditions: TDE = time-dependent effect. An outline of the steps:
as §2

The target is the same in test [14]. Put plainly: Activation of Nrf2 in human HepG2 cells assessed as cytoprotection against t-BHP-induced oxidative cell death at 5 uM incubated for 24 hrs followed by compound removal with subsequent incubation with 900 uM of t-BHP for 6 hrs in presence of 400 uM DTT for 1 hr prior to compound treatment by MTT assay. The method in brief:
as §1

Test [15] has as its target Keap1/Nrf2 (Homo sapiens) (UniProt Q16236+Q14145). Put plainly: Inhibition of Keap1/Nrf2 interaction in human HepG2 cells assessed as increase in Nrf2 expression level after 3 hrs in presence of DTT for 1 hr prior to compound treatment by Western blot analysis. The method in brief: as §2
Test [16] concerns the target T1, Nuclear factor erythroid 2-related factor 2 (Homo sapiens). The experiment in a line: Activation of Nrf2 in human HepG2 cells assessed as increase in HO-1 expression level at 5 uM in presence of 15 uM PI3K/Akt inhibitor LY294002 for 1 hr prior to compound treatment by Western blot analysis. The method in brief: as §2
For test [17] the target is unchanged. The experiment in a line: Activation of Nrf2 in human HepG2 cells assessed as cytoprotection against t-BHP-induced oxidative cell death at 5 uM incubated for 24 hrs followed by compound removal with subsequent incubation with 900 uM of t-BHP for 6 hrs by MTT assay. An outline of the steps:
as §1

RAC-alpha serine/threonine-protein kinase (Homo sapiens), sequence (P31749 whole entry): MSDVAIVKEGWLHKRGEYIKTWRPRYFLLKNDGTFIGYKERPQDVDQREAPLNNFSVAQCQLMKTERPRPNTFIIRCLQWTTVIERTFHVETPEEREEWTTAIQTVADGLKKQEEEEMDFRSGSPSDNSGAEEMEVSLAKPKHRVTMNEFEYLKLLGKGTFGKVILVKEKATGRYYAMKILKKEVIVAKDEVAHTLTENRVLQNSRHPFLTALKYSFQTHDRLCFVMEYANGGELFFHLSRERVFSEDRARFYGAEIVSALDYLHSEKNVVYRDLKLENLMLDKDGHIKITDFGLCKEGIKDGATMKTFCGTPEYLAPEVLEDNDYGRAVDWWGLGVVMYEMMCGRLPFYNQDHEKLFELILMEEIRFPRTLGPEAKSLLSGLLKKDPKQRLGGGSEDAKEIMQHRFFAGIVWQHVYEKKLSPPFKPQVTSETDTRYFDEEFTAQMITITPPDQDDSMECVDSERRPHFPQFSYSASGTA
Keap1/Nrf2 (Homo sapiens), sequence (Q14145 whole entry, looked up, one chain of several): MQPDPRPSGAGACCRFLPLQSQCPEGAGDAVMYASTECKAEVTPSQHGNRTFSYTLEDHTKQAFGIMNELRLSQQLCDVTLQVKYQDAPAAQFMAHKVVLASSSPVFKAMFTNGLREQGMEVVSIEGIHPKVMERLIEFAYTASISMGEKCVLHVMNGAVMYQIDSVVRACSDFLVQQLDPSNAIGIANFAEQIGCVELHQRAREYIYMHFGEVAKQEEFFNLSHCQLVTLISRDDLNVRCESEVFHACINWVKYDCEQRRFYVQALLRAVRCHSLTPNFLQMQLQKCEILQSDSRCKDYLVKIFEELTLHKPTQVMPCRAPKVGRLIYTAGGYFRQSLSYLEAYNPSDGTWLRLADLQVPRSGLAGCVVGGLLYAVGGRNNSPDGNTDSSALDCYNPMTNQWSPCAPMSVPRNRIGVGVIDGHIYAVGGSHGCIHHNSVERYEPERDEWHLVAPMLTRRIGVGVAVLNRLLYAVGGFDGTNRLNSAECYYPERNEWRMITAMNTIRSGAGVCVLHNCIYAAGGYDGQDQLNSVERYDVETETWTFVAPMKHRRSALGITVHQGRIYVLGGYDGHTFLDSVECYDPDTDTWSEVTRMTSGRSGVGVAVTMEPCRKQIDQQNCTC

Consider `CC(C)(C(=O)/C=C/c1ccc(O)c(O)c1)C(=O)/C=C/c1ccc(O)c(O)c1`, for which the result in [1], in test [2], in [5], in test [7], in [8] and in [9] was inactive. For the same compound, the result in test [10], in test [11], in test [14] and in [16] was inactive. The Activity entry in [3] is “Tde”; in [4] it was “Dose-dependent effect”; in test [12], “Dose-dependent effect”; in [13], “Tde”. Also, the outcome in test [6] and in [17] was Active. Besides, the inhibition entry in test [15] was “inactive”.
